# Measured values from article PMC3050579 (Molecular cell, 2009).
# Where no end group is shown, it is not given here.
# T1: Ube2g2 (Homo sapiens, UniProt P60604)
# T1 sequence (P60604 1-165): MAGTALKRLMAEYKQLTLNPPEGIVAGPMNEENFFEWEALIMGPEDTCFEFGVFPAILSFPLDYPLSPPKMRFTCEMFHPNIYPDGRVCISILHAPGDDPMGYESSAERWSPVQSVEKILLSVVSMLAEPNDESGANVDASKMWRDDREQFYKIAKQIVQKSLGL
# T2: Ube2g2:G2BR complex (Homo sapiens, UniProt P60604+Q9UKV5)
# T2 sequence (P60604 1-165): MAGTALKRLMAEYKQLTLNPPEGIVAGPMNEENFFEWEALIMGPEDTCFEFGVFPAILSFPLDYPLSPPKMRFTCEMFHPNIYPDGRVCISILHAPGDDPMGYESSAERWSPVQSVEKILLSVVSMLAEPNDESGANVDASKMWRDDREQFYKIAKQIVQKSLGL
# T2 sequence (Q9UKV5 574-600 partner limits assumed): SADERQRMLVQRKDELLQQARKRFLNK
# T3: Ube2g2:G2BR complex ( | human, UniProt P60604 1-165; Q9UKV5 574-600)
# T3 sequence 1: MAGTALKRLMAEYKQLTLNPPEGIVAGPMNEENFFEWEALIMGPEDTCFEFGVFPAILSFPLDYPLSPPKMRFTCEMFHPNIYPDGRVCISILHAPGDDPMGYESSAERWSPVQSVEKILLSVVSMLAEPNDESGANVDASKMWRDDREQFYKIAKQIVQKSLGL
# T3 sequence 2: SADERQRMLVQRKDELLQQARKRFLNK
# B1: G2BR peptide (Ube2g2 binding region of gp78, amino acids 574-600) (peptide, UniProt Q9UKV5 574-600, looked up)
# peptide: SADERQRMLVQRKDELLQQARKRFLNK
# B2: Ube2g2 (enzyme)
# chain: MAGTALKRLMAEYKQLTLNPPEGIVAGPMNEENFFEWEALIMGPEDTCFEFGVFPAILSFPLDYPLSPPKMRFTCEMFHPNIYPDGRVCISILHAPGDDPMGYESSAERWSPVQSVEKILLSVVSMLAEPNDESGANVDASKMWRDDREQFYKIAKQIVQKSLGL
# How the values were obtained:
# [1] = target: UbcH5C; settings: ref Brzovic et al., 2006; cited from earlier work
# [2] = target: Ube2g2:G2BRΔN complex (UniProt P60604); test: NMR titration
# [3] = target: Ube2g2 (UniProt P60604); test: ITC
# [4] = target: Ube2g2 (UniProt P60604); test: NMR titration
# [5] = target: T1, Ube2g2; test: ITC of Ube2g2 with G2BR peptides; type: binding
# [6] = target: T1, Ube2g2; test: NMR titration of Ube2g2 with G2BR peptides; type: binding; settings: peptide with Ube2g2, 50 mM Tris, 2 mM TCEP, pH 7.5, 25°C
# How it was run: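 Samples are in 50 mM Tris, 2 mM TCEP, pH 7.5, run at 25°C on 600 and 800 MHz spectrometers with triple-resonance cryoprobes. G2BR peptide is titrated into Ube2g2 and chemical shift perturbations of Ube2g2 resonances are mapped, backed by intermolecular NOESY, to define the binding surface.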
# [7] = target: T2, Ube2g2:G2BR complex; test: NMR titration of Ube2g2:G2BR complex with gp78 RING finger; type: binding; settings: for NMR Exchange timescale: Ube2g2:G2BR complex, pH 7.5, 25°C
# How it was run: (§1)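 Purified gp78 RING finger is titrated into free Ube2g2 or the Ube2g2:G2BR complex in 50 mM Tris, 2 mM TCEP, pH 7.5, at 25°C, using 600 and 800 MHz spectrometers. Shifts of Ube2g2 peaks from free toward bound positions are followed. Kd comes from fitting peak positions against ligand:protein concentration.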
# [8] = target: T1, Ube2g2; test: Ubiquitin loading of Ube2g2; type: biochemical
# [9] = system: Ube2g2Δ96-108; test: Ubiquitin loading of Ube2g2Δ96-108; type: biochemical; settings: Ube2g2Δ96-108, printed 'almost 75%'; 4 μM G2BR, 30°C
# [10] = system: Ube2g2Δ96-108; test: Binding of G2BR to Ube2g2Δ96-108
# [11] = system: GST-gp78CΔ577-643; test: Autoubiquitylation of GST-gp78CΔ577-643 with Ube2g2; type: biochemical, human; settings: GST-gp78CΔ577-643, bead-bound, Ube2g2, E1; anti-ubiquitin immunoblot
# How it was run: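 Glutathione Sepharose-bound GST fusion of the gp78 cytoplasmic tail truncated at aa 577, at the start of the G2BR, is incubated 90 min with Ube2g2 and E1, with or without synthetic or recombinant G2BR-derived peptides added in trans. After washing, ubiquitylated bead-bound material is resolved by SDS-PAGE and immunoblotted with anti-ubiquitin.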
# [12] = system: Ub-GFP-His6; test: Ubiquitylation of Ub-GFP-His6 by gp78 cytoplasmic domain constructs; type: biochemical; settings: ~500 nM Ub-GFP-His6, Flag-tagged ubiquitin
# How it was run: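 Purified, bacterially expressed Ub-GFP-His6 (~500 nM) served as substrate for glutathione Sepharose-bound GST-gp78 lacking aa 577-643. Reactions were stopped with 2% SDS (final). After 10 min, samples were diluted to 0.1% SDS with 8 M urea in 50 mM Tris pH 7.4. Substrate was recovered on Ni2+ beads, washed, eluted and resolved by SDS-PAGE. In controls, substrate was added after termination; some reactions ran 60 min.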
# [13] = system: UbcH5B; test: Ubiquitylation by HsHRD1, Trc8 and GST-gp78CΔ577-643 with UbcH5B as E2; type: biochemical; settings: HsHRD1, Trc8 and GST-gp78CΔ577-643, UbcH5B as E2, G2BR added
# How it was run: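 GST fusions of the HsHRD1 or Trc8 cytoplasmic tails, or of truncated gp78, were bound to glutathione Sepharose. They were incubated 90 min with E1 and the indicated E2, with or without the indicated peptides. Beads were then washed, and bead-bound ubiquitylated material was resolved by SDS-PAGE and immunoblotted with anti-ubiquitin.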
# [14] = system: Ube2g2:RING finger; test: Fraction of Ube2g2 bound to gp78 RING finger in discharge reactions; type: binding; settings: 8 μM gp78 RING finger, peptide 4 μM
# [15] = system: gp78 RING finger; test: Binding of G2BR to gp78 RING finger; parameters: species or system human; settings: in the gp78 RING finger:Ube2g2:G2BR complex, separate binding experiments
# [16] = target: B2; test: ITC
# [17] = target: B2; test: ITC; remark: listed apart in the source
# [18] = target: B2; test: NMR titration
# [19] = target: T1, Ube2g2; test: NMR titration of Ube2g2 with gp78 RING finger; type: binding; settings: Ube2g2 without G2BR, pH 7.5, 25°C
# How it was run: as §1
# [20] = target: Ube2g2:G2BRΔN; test: NMR titration of Ube2g2:G2BRΔN complex with gp78 RING finger; type: binding; settings: Ube2g2 in presence of G2BRΔN, pH 7.5, 25°C
# How it was run: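 For the NMR titration, samples were in 50 mM Tris, 2 mM TCEP, pH 7.5, at 25°C, on 600 and 800 MHz spectrometers with cryoprobes. gp78 RING finger was added stepwise, and Ube2g2 peak shifts from the free toward the bound position were followed. Kd was obtained by fitting peak positions against ligand:protein concentration ratio.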
# [21] = target: Ube2g2~Ub (Homo sapiens, UniProt P60604); test: Discharge of ubiquitin from Ube2g2~Ub; type: biochemical; settings: 8 μM gp78 RING finger, Ub 80 μM, 50 mM Tris pH 7.4, 25°C
# [22] = target: B2; test: NMR titration; remark: listed apart in the source
# [23] = target: T3, Ube2g2:G2BR complex; test: NMR titration
# [24] = target: B1; test: NMR titration
molecule,measurement,setting,value
ubiquitin,Kd,[1],~300 µM
gp78 RING finger (aa 313-380) (from UniProt Q9UKV5 313-380) (domain or fragment),Kd,[2],29 µM
G2BRΔN (peptide),Kd,[3],0.74 µM
same,dH,[3],-2.34 kcal/mol
G2BRΔC (peptide),Kd,[4],192 µM
SADERQRMLVQRKDELLQQARKRFLNK [G2BR],ΔG (free energy change),"[5]; ITC, 25°C",-10.45 kcal/mol
same,ΔH,"[5]; ITC, 25°C",-56.3(±0.01) kJ mol^-1
same,ΔS,"[5]; ITC, 25°C",-41.8(±0.04) J K^-1 mol^-1T^-1
same,higher affinity for Ube2g2 of G2BR than of ubiquitin,[5]; versus ubiquitin (~300 μM),"over 10,000 fold"
same,NMR Exchange timescale,[6],slow exchange and slow
same,increase in affinity between the E2 and RING finger caused by G2BR binding,"[7]; Ube2g2:G2BR versus Ube2g2, abstract",~ 50 fold
same,E2 loading with ubiquitin,"[8]; 12°C, with G2BR",almost no detectable loading
same,effect on rate of E2 loading with ubiquitin,"[8]; 30°C, 4 μM (saturating) peptide, 100 nM E1, Ub K0, versus Scr, average of two experiments",marked decrease in the rate of E2 loading
same,formation of Ube2g2~Ub,[8]; in presence of G2BR (discussion),substantial delay in formation of Ube2g2~Ub
same,decrease of the G2BR effect on ubiquitin loading by deletion of aa 96-108,[9],~75%
same,G2BR binding to Ube2g2Δ96-108,[10],G2BR binding was retained
same,effect of peptide in trans on ubiquitylation of truncated gp78,[11],marked increase in ubiquitylation of truncated gp78
same,effect of G2BR on ubiquitylation of Ub-GFP-His6 by GST-gp78CΔ577-643,[12],substantially increased
same,effect on ubiquitylation with UbcH5B,[13],not increased
same,Ube2g2 bound (Ube2g2:RING finger),[14],> 50%
same,RING finger - G2BR direct interaction,[15],do not directly interact
B1,stoichiometry N,[16],1
same,Kd,[17],0.021 ± 0.004 µM
same,dH,[17],-13.456 ± 0.00239 kcal/mol
same,Kd,[18],< 1 µM
"gp78 RING finger (aa 313-380) (domain or fragment, human, UniProt Q9UKV5 313-380, looked up) KNYLRVVGNMEARFAVATPEELAVNNDDCAICWDSMQAARKLPCGHLFHNSCLRSWLEQDTSCPTCRM",NMR Exchange timescale,[19],fast exchange
same,NMR Exchange timescale,[19]; listed as gp78-RING,fast
same,NMR Exchange timescale,[7],fast exchange
same,NMR Exchange timescale,[7]; listed as gp78-RING,fast
same,decrease of Kd of gp78 RING finger for Ube2g2 in presence of G2BR,[7]; Ube2g2:G2BR versus Ube2g2,~ 48 fold
same,Kd,"[20]; 50 mM Tris, 2 mM TCEP",29 µM
same,NMR Exchange timescale,[20],fast
same,loss of Ub-bound Ube2g2,[21],markedly accelerated
same,Kd,[22],144 ± 10 µM
same,Kd,[23],3 ± 1 µM
B2,stoichiometry N,[24],1
